According to the EternaBench riboswitch data:

How the values were obtained:
MS2 coat protein [1] = experiment: apparent Kd, MS2 coat protein; higher = weaker binding; RNA-MaP array; tryptophan 2.4 mM where present
In short: (§1)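 SNAP-549-labelled MS2 coat protein, doubled from 0.7 or 1.5 nM to 3 µM, was titrated over designs transcribed by stalled E. coli RNA polymerase on Illumina sequencing-chip clusters. Titrations were run without and then with constant ligand in 100 mM Tris-HCl pH 7.5, 80 mM KCl, 4 mM MgCl2, BSA, DTT, yeast tRNA and Tween-20. The apparent Kd is the median of filtered per-cluster fits to green signal normalised to red-channel RNA signal and control-cluster median Fmax.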

MS2 coat protein [2] = experiment: apparent Kd, MS2 coat protein; higher = weaker binding; RNA-MaP array; theophylline 2 mM where present
In short: as §1

[3] = designed as: ON switch for tryptophan, no ligand
[4] = ligand present: tryptophan, designed as: ON switch for tryptophan
[5] = designed as: OFF switch for theophylline, no ligand
[6] = ligand present: theophylline, designed as: OFF switch for theophylline
[7] = designed as: ON switch for theophylline, no ligand
[8] = ligand present: theophylline, designed as: ON switch for theophylline

Row | Sequence | apparent Kd (MS2 coat protein [2]; [5]) | apparent Kd (MS2 coat protein [2]; [6]) | apparent Kd (MS2 coat protein [2]; [7]) | apparent Kd (MS2 coat protein [2]; [8]) | other results
1 | AGAGCAUUGACGGCCGCCACUCGUGUCACAUGAGGAUCACCCAUGUGACGGGUGAUCGCCCGGUUGAGGACCGGGUCAAUGCUCA |  |  |  |  | apparent Kd (MS2 coat protein [1]; [3]): 9.69 nM; apparent Kd (MS2 coat protein [1]; [4]): 11.4 nM
2 | UUCACAUGGUAUGAAUAUACAUAUAAGAAACGAGGACCGGUACGGCCGCCACUCGUGCCGGAAACAUGAGGAUCACCCAUGUGUU |  |  |  |  | apparent Kd (MS2 coat protein [1]; designed as: OFF switch for tryptophan, no ligand): 63.5 nM; apparent Kd (MS2 coat protein [1]; ligand present: tryptophan, designed as: OFF switch for tryptophan): 58.5 nM
3 | AACACAUGAGGAUCACCCAUGUCCAUGUACCGAGGACCGGUACGGCCGCCACUCGACAUGAGGAUCACCCAUGUUCCAUGUUGUC |  |  |  |  | apparent Kd (MS2 coat protein [1]; [3]): 108 nM; apparent Kd (MS2 coat protein [1]; [4]): 149 nM
4 | GAUGAACUAUAUGAUACCAGACAACAUGAGGAUCACCCAUGUGAUUGUCGUCCUCUGCCUGUCCCUUGGCAGCGUAUAGUUUAUC | 33.8 nM | 229 nM |  |  | 
5 | AACAUGAGGAUCACCCAUGUAUUGGGUGAUACCAGCCUGAAUAAUGGCCCUUGGCAGCACCGCGCUAACUUUAUGUCUGCGAAAC |  |  | 127 nM | 138 nM | 
6 | UAAAAUAAUAAUGAUACCAGCCCUCCCUCCCGGGACAUGAGGAUCACCCAUGUCUCUCCCGGCCCUUGGCAGCAUAAAUAAUAAU |  |  | 11.1 nM | 14.2 nM | 
7 | ACAUGAAGAUUAAUCGUGGGCAUACUCGAUACCAGUAUUUUAACCUACCCUUGGCAGCGACAUGAGGAUCACCCAUGUGAGAUGA | 21.6 nM | 28.9 nM |  |  | 
8 | UCUCGGUCUUUCUUUCUCCGAGAAUAUGAUACCAGUUAGUUUUAUGGCCCUUGGCAGCAUAGAACAUGAGGAUCACCCAUGUGUU |  |  | 94.2 nM | 108 nM | 
9 | ACGACGCAUAGUGAUACCAGCACAACAUGAGGAUCACCCAUGUCACAUAUGUUGUAAUAAUGCCCUUGGCAGCACUAUGCGUCAG |  |  | 52 nM | 87.3 nM | 
10 | GAUGAUAUUGCAGAUACCAGACACAUGAGGAUCACCCAUGUCGCUGAGAUGCUGGAUCGUGUCCCUUGGCAGCUGCGAUAUCAUC | 55.1 nM | 402 nM |  |  | 
11 | ACGAUAGGACAUGAGGAUCACCCAUGUGAUACCAGCCUGGAAACAGGCCCUUGGCAGCACAAAUACUCCAGAAACCUAUCGAAAA | 258 nM | 417 nM |  |  | 
12 | UGUUUGGUGCGCGAGUGUUGGAUAAAUGAUACCAGUGUAGAUGUACGCCCUUGGCAGCGUAUCCGAACAUGAGGAUCACCCAUGU |  |  | 37.7 nM | 67.2 nM | 
13 | ACGUCACGUUUACUCGUGGUUUCGAUCGAUACCAGUAGCGAGAGUUACCCUUGGCAGCGACAUGAGGAUCACCCAUGUACGAAGA | 13.5 nM | 18.4 nM |  |  | 
14 | UGUUUGGUGCGCGAGUGUUGGAUAAUUGAUACCAGUGUAGAUGUACGCCCUUGGCAGCGAAUCCGAACAUGAGGAUCACCCAUGU |  |  | 32.5 nM | 87.2 nM | 
15 | AUCGUACCUGAUGAUACCAGCAAUUGCUCGUAACAUGAGGAUCACCCAUGUGACCAGUGAUGCCCUUGGCAGCAUGAUCGGUGCA |  |  | 53.8 nM | 12.4 nM | 
16 | AAGCUGCCAAGAACAUGGGUGAAAUGUGAUACCAGCUAGGAAACUAGCCCUUGGCAGCACAUGAGGAUCACCCAUGUAAUAAUAA | 352 nM | 93.7 nM |  |  | 
17 | ACAAGUCCUCAUGAUACCAGCGAUGAGACAAAGUCUCAACAUGAGGAUCACCCAUGUACUCGCCCUUGGCAGCAUACGGUUUUUG |  |  | 415 nM | 43.6 nM | 
18 | UUAGAUAUGACAGAUACCAGCGUGUUGUAGAACAUGAGGAUCACCCAUGUAGUGAUCGAGCGCCCUUGGCAGCUGGUGUGUUUGG |  |  | 149 nM | 440 nM | 
19 | GUAUGGAAACAUACUAGGGUAUCAUGAGAUACCAGUACAGAAAUGUACCCUUGGCAGCUCUAGCAUACAUGAGGAUCACCCAUGU | 14 nM | 22.9 nM |  |  | 
20 | AUAUGAUCAUAUGAUACCAGAAAUGGUAUUCCUUUGUUUCUUACAUGAGGAUCACCCAUGUUCCCUUGGCAGCAUAUGAUCAUAU | 187 nM | 251 nM |  |  | 
21 | GAGCUGAUGUAGAGCUAAUAUAAGAGAGAUACCAGUACAGAAAUGUACCCUUGGCAGCUCAACUUUACAUGAGGAUCACCCAUGU | 13.9 nM | 16.9 nM |  |  | 
22 | GGUGGGACUUGUGAUACCAGCCCAAUUCGAAUCGAAUUGCACAUGAGGAUCACCCAUGUCGGCCCUUGGCAGCAUGAGUAUUUAU |  |  | 312 nM | 16.8 nM | 
23 | GAGCUGAUGUAGAGAUUUUAUUUCUGAGAUACCAGUACAGAAAUGUACCCUUGGCAGCUCAGCUUUACAUGAGGAUCACCCAUGU | 17.2 nM | 22.1 nM |  |  | 
24 | CCAUAUGUAACUGAUACCAGUGUACUGACAUGAGGAUCACCCAUGUUGGGUUUUGUUGUACACCCUUGGCAGCAGAAUCAUAUGG | 62.4 nM | 80.4 nM |  |  | 
25 | AGUGUUAUAACUGAUACCAGACCUUUGCUUAUACAUGAGGAUCACCCAUGUAAAAUGGCUGUCCCUUGGCAGCAGAGAAUACACA |  |  | 46 nM | 16.5 nM | 
26 | AUACCUAAUGAGUCGUGUAACUUUUCAGAUACCAGACUUUUCGUUGUCCCUUGGCAGCUGUUUUACAUGAGGAUCACCCAUGUUG | 15.9 nM | 38.1 nM |  |  | 

Row | Sequence | apparent Kd (MS2 coat protein [2]; [5]) | apparent Kd (MS2 coat protein [2]; [6]) | apparent Kd (MS2 coat protein [2]; [7]) | apparent Kd (MS2 coat protein [2]; [8]) | other results
27 | ACAUGAGGAUCACCCAUGUUCCUCGCCGAUACCAGUGAAGAAUUACGCCCUUGGCAGCGGAAAGAGUAUUUUGGAGAUGAGGUAC | 69.8 nM | 83.5 nM |  |  | 
28 | UCUGGGUGCGCAAGGACCUGGAGUUGCGAUACCAGCACGGUAACGUGCCCUUGGCAGCGCACAUGAGGAUCACCCAUGUGGUGUU | 310 nM | 388 nM |  |  | 
29 | CAGCCUGAUUGGUAAAUCCCUCAUCGUGAUACCAGUCGAGUGAUCGACCCUUGGCAGCACAUGAGGAUCACCCAUGUGCGCGUAA | 26.7 nM | 29.8 nM |  |  | 
30 | AAUAUAAGUGUAAUUAUAUGUAUCUCUGAUACCAGACUCUCAUGUGUCCCUUGGCAGCAGUUACAUGAGGAUCACCCAUGUAUUA |  |  | 103 nM | 31.9 nM | 
31 | CUCCGAGGCUAUACUAUCCGCCUCAGUGAUACCAGAAUACCUAUAUUCCCUUGGCAGCAUCACAUGAGGAUCACCCAUGUGCCAU |  |  | 12.5 nM | 15.2 nM | 
32 | ACACCGAAAGGUGCAUUUACCUUAUCAGAUACCAGACUUUACGUUGUCCCUUGGCAGCUGUAUCACAUGAGGAUCACCCAUGUUG |  |  | 15.5 nM | 16.5 nM | 
33 | GGGAAUGAACGUGAUACCAGAGAUCCGGUCUCCGUCAAUAUACAUGAGGAUCACCCAUGUCUCCCUUGGCAGCACCGUCAUCGGG | 14.8 nM | 23.4 nM |  |  | 
34 | AAUAAGCAGCUGCCUUCCUCAUGAGCAGAUACCAGCUAGGAAACUAGCCCUUGGCAGCUGCAACAUGAGGAUCACCCAUGUAAUA | 65.8 nM | 73 nM |  |  | 
35 | GGAUAGAUAGGAGAUACCAGAUACAUCAACAUGAGGAUCACCCAUGUGUCUGCACUAAGUGUCCCUUGGCAGCUCGGAGAUCUGA |  |  | 32.3 nM | 20.5 nM | 
36 | UAUAUAGUGAUGGAUACCAGCAGAGAAAACGUUUAUCCUAACAUGAGGAUCACCCAUGUAUGCCCUUGGCAGCUGUUGUUAUAUA | 20.1 nM | 28 nM |  |  | 
37 | ACAUGAGGAUCACCCAUGUUCCUCAUUGAUACCAGUGAAUUUAGACGCCCUUGGCAGCGAGUUUUUUUAUAAGAUGUUUUUUUUU | 545 nM | 1110 nM |  |  | 
38 | AAUAACAUGAGGAUCACCCAUGUAAAAGAUACCAGAGUGAUGAUCCUCCCUUGGCAGCUUAAAACGCUAUUGGAAACAAUAGCGA |  |  | 80.5 nM | 168 nM | 
39 | AACCGAGGCUAUCCUCUACGACUAUGUGAUACCAGAAUAAUUUUAUUCCCUUGGCAGCAUGACAUGAGGAUCACCCAUGUCUCUU |  |  | 39.2 nM | 58.2 nM | 
40 | UAUAUAUAGAUGGAUACCAGCAGAGAAAACGUUUAUCCUAACAUGAGGAUCACCCAUGUAUGCCCUUGGCAGCUGUUUAUAUAUA | 24.4 nM | 31.6 nM |  |  | 
41 | UAUUUGGUGCGCGAGUGUUGGAUAAUUGAUACCAGUGAAGAAGAGCGCCCUUGGCAGCGAAUCCUAACAUGAGGAUCACCCAUGU |  |  | 39.2 nM | 48.7 nM | 
42 | AUCGUACCUGAUGAUACCAGCAAUUGCUCGUAACAUGAGGAUCACCCAUGUGAUCAGUGAUGCCCUUGGCAGCAUGAUCGGUGCA |  |  | 262 nM | 35.4 nM | 
43 | UCUUUCUUUGUAGAUACCAGCGUGUUAUCUUUCUUUUGACAUGAGGAUCACCCAUGUAUAUGCCCUUGGCAGCUACAUAUUCUUU |  |  | 18.5 nM | 14.2 nM | 
44 | AUAACAUGAGGAUCACCCAUGUAAGCAGAUACCAGCUAGGAAACUAGCCCUUGGCAGCUGCAAUCCUCAUGUAUUGCAGCUGCAA | 15.7 nM | 36.2 nM |  |  | 
45 | UGACAUUGCUCAGAUACCAGACAUGAGGAUCACCCAUGUACCAAGAAAACGUACAUAAAUGUCCCUUGGCAGCUGAGCAAUGUCU | 524 nM | 713 nM |  |  | 
46 | AAUAAGUAUCUGCUAGGUGAUCCAGCAGAUACCAGCUAGGAAACUAGCCCUUGGCAGCUGCAACAUGAGGAUCACCCAUGUAAUA | 444 nM | 228 nM |  |  | 
47 | AGCAUACAUUCUGAUACCAGAGACAUGAGGAUCACCCAUGUCCGAUCGUCCUGCCUCAGACUCCCUUGGCAGCAGGAUGUGUGCU | 13.9 nM | 33.4 nM |  |  | 
48 | AAAAUAAAUAAAACACGUAACAUGAAGGAUACCAGACCGGAAACGGUCCCUUGGCAGCCUCUACAUGAGGAUCACCCAUGUCGUG |  |  | 238 nM | 30.9 nM | 
49 | ACUUGGUGGUGAUCCCUGCCAAGAGGUGAUACCAGCAUCGAAAGAUGCCCUUGGCAGCACCAACAUGAGGAUCACCCAUGUAAUA |  |  | 156 nM | 157 nM | 
50 | AUACCUAUUGAGUCGUGUUUCUAUUCAGAUACCAGACUUUUCGUUGUCCCUUGGCAGCUGUUUUACAUGAGGAUCACCCAUGUUG | 15 nM | 17.5 nM |  |  | 
51 | ACGACGCAUAGUGAUACCAGUAGAACAUGAGGAUCACCCAUGUCUGUGACGCACAAACUCUGCCCUUGGCAGCACUAUGCGUCAG |  |  | 10.8 nM | 17.4 nM | 
52 | UAAAUAUUACUGGGUAAGGUAUAAAUAGAUACCAGCCAGAUAACUGGCCCUUGGCAGCUAAACAUGAGGAUCACCCAUGUAUAAU |  |  | 37 nM | 116 nM | 
